From PubChem
PLCb3 inh – blocks human PLC-beta3 enzyme activity; Purified PLC-beta3, fluorogenic substrate, fluorescence; AID 720704; inhibition, % at 12.2 µM; Q01970; 0.18% of 370,000 active; in the data active means inhibition above about 11%;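 further: 0% = median of compound wells on plate and 100% = full blocker control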
Target sequence (Q01970 whole entry, looked up): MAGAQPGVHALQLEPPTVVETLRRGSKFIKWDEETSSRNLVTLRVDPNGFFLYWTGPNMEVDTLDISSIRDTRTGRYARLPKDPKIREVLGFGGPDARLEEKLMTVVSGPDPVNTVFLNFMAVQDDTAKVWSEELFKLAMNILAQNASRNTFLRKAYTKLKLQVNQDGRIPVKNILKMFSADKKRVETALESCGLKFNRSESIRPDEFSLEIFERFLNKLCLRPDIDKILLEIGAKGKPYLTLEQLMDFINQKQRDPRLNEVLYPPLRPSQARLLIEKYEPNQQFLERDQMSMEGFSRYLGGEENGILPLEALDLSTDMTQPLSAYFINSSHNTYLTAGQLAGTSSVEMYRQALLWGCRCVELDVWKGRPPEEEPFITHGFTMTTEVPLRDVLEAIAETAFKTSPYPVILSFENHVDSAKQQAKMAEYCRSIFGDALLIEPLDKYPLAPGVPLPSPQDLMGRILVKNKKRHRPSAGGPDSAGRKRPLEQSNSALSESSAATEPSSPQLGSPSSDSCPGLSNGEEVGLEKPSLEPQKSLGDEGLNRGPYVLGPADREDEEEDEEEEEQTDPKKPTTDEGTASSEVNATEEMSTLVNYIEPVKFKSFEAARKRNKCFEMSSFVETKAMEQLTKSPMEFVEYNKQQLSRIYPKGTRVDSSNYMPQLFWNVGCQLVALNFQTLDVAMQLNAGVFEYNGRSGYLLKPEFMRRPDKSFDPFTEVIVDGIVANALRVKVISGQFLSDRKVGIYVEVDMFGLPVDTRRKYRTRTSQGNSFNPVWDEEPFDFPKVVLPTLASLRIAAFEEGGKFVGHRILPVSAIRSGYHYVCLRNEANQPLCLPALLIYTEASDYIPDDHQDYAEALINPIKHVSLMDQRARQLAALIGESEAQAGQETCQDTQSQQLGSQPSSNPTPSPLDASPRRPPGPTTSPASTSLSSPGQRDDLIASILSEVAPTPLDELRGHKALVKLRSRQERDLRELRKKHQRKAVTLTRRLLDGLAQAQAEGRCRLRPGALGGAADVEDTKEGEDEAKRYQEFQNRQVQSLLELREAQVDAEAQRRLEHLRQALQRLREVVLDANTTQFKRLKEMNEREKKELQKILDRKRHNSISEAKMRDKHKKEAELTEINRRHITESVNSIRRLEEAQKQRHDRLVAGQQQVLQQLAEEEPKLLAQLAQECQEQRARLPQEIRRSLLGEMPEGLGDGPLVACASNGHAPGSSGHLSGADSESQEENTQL
VIM-2 inh – blocks Pseudomonas aeruginosa VIM-2 metallo-beta-lactamase; purified VIM-2, nitrocefin hydrolysis, epi-absorbance fluorescence; inhibition, % at 5.6 µM; 0.89% of 290,000 active;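 active means inhibition above the mean of all tested compounds plus 3 SD, cutoff set per screening run, cut at about 7.5% in these data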;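 further: red hydrolysis product quenches plate fluorescence so inhibitors raise well fluorescence; 0% = enzyme with DMSO and 100% = DMSO without enzyme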
IMP-1 inhibitor – inhibitors of Pseudomonas aeruginosa IMP-1 metallo-beta-lactamase | 0.45% of 290,000 active | purified IMP-1, nitrocefin hydrolysis, epi-absorbance fluorescence | AID 1556 | inhibition, % at 5.6 µM;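 active means inhibition above the mean plus 3 SD of all compounds in the same screening run, cut at about 4.5% in these data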;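 further: 0% = IMP-1 with DMSO and 100% = DMSO wells lacking enzyme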
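System: purified recombinant IMP-1 beta-lactamase. Medium: Zinc- and detergent-supplemented HEPES buffer, pH 7.1. Compound: one 5.6 µM dose […]. Schedule: 15 min preincubation plus 25 min reaction at 25 °C. Technique: Epi-absorbance fluorescence, 480 nm excitation, 530 nm emission.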
PLCg1 inh – PLC-gamma1 (human) inhibition, primary screen. P19174. inhibition, % at 12.2 µM. purified PLC-gamma1, fluorogenic substrate, fluorescence. AID 720700. 0.84% of 370,000 active; in the data active means inhibition above about 9.5%
PvdQ inh – blocks Pseudomonas aeruginosa PvdQ acylase activity; purified PvdQ acylase, fluorescence plate reader; inhibition, % at 10 µM; 0.063% of 340,000 active; AID 488965; in the data active means inhibition above about 30%, passing the limit was not always enough;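 further: 0% = vehicle neutral wells and 100% = reference inhibitor wells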
The depositor's hits bear a star; . = no result shown. The list is not random: actives were taken first. Their share in the collection is about 2%.

SMILES | PLCb3 inh | VIM-2 inh | IMP-1 inhibitor | PLCg1 inh | PvdQ inh
CC(=O)COc1ccc2oc(=O)cc(-c3cc4ccccc4o3)c2c1 | -411 | 8.3* | -2 | -292 | -1
Cc1ccc(Cl)cc1Nc1nc(-c2sc(NC(=O)C(C)(C)C)nc2C)cs1 | -9 | 0 | 18* | -6 | -14
O=C(CN1CCN(S(=O)(=O)c2ccc(Br)cc2)CC1)Nc1ccc(F)cc1 | 0 | -2 | -1 | 0 | -19
CSCCC(NC(=O)c1ccccc1Cl)C(=O)N1CCC1 (centres undefined) | -3 | . | . | 2 | -4
CCNc1nc(N)c([N+](=O)[O-])c(Nc2cccc(Cl)c2)n1 | 3 | . | . | 4 | .
C=CCOC(=O)N[C@@H](c1coc2ccccc2c1=O)[C@@H](C)/C=C/CC(=O)OC | -5 | . | . | -4 | .
O=C(NCCNCCO)c1c(O)c2cccc3c2n(c1=O)CCC3 | -4 | 10.0* | -2 | -3 | -3
O=C1CCCN2N=C(SCC(=O)Nc3nccs3)SC2=N1 | 4 | 0 | 0 | -1 | -3
CCN(CC)CCNC(=O)c1c(O)c2cccc3c2n(c1=O)CCC3 | -5 | 11* | -6 | -2 | -11
Cc1c(CC(=O)O)c(=O)oc2c(C)c3occ(-c4ccc(Br)cc4)c3cc12 | -23 | 8.9* | -2 | -16 | 4
Cc1ccc(/C=C2\SC(=S)N(c3cccnc3)C2=O)o1 | -8 | 1 | 5.9* | -2 | 0
O=C1OC(c2ccccc2)c2ccc3ccccc3c21 (centres undefined) | 0 | 9.5* | -2 | -2 | -15
NC(=O)C1CCN(c2nc(-c3ccc4c(c3)OCCCO4)cs2)CC1 | 2 | . | . | 1 | .
CC1(C)CC(=O)C2=C(C1)OC(N)=C(C#N)C2CCc1ccccc1 (centres undefined) | -7 | 1 | 4.7* | -8 | 6
COC(=O)c1c(-c2ccc(OC)cc2)c2c(c3c4cc(OC)ccc4n(S(=O)(=O)c4ccc(C)cc4)c13)C(=O)N(C)C2 | -95 | . | . | -68 | .
O=C(c1cc2nc(-c3ccccc3)cc(C(F)(F)F)n2n1)N1CCN2CCCC2C1 (centres undefined) | -146 | 9.1* | -5 | -83 | -5
COc1ccc(-c2cc(C(=O)NN=C/C(C)=C/c3ccccc3)[nH]n2)cc1 | 0 | . | . | 5 | .
CCOC(=O)C1=NOC(C(C)=O)(C(=O)Nc2cc(C)cc(C)c2)C1 (centres undefined) | -2 | . | . | -3 | .
Cc1ccc(C(C#N)c2ccc(Cl)nn2)cc1 (centres undefined) | 5 | 0 | -2 | 0 | 86*
N=C(N)c1ccc(/C=C/c2ccc(C(=N)N)cc2O)cc1 | -446 | 4 | 5.7* | -409 | 7
CCC(C)NC(=O)CNc1nnnn1-c1ccccc1 (centres undefined) | 1 | . | . | -1 | .
CCc1nn(CC(=O)NCCCN(C)Cc2ccccc2)c(=O)c2cc3sc(C)cc3n12 | -10 | 9.0* | -1 | -1 | -16
COCCCN1C(=O)[C@H](CC(=O)NCc2cccc3ccccc23)[C@]2(C(=O)OC)CCCCC=C12 | 2 | . | . | 1 | .
O=C(O)Cc1c[nH]c2ccccc12 | 5 | . | . | 1 | -12
CN1CCN(CCCNC(=O)c2ccc(CSCc3cccc(Cl)c3)o2)CC1 | 0 | 0 | 6.8* | 1 | .
SMILES | PLCb3 inh | VIM-2 inh | IMP-1 inhibitor | PLCg1 inh | PvdQ inh
O=C(NC(=S)NCCC1=CCCCC1)c1ccccc1Br | -4 | 25* | -2 | 2 | -13
NS(=O)(=O)c1ccc2c(c1)C1C=CCC1C(C1CC=CCC1)N2 (centres undefined) | -83 | 0 | 13* | -74 | -25
CCC(C)(C)NC(=O)C(c1ccc(C)o1)N(Cc1cccs1)C(=O)Cn1nnc2ccccc21 (centres undefined) | 4 | -4 | 10.0* | 2 | -11
CCCN1C(=O)c2n[nH]c(C)c2C1c1ccc2c(c1)OCO2 (centres undefined) | -2 | . | . | 0 | .
Cc1ccc(Cn2nnc3c2-c2ccccc2S(=O)(=O)N(C)C3)cc1 | 1 | . | . | 1 | .
COc1ccc(C2C3=C(N=C4SCC(=O)N42)c2ccccc2CC3)cc1 (centres undefined) | -10 | 2 | 1 | -8 | 10
COc1ccc([C@H]2CC(=O)C=C(c3ccc4ncccc4c3)C2)cc1 | -5 | . | . | -2 | 8
CCOc1ccc(-c2nnc(-c3cccnc3)o2)cc1OCC | -213 | 11* | -4 | -165 | -13
CCc1ccc(CCNC(=O)OC2CC3CC2[C@H]2CCCCN2[C@H]3C)cc1 (some centres undefined) | 1 | . | . | -1 | .
